Experimental data collected from several papers.
Protocols differ between the studies behind these lines.
Target: Testis-specific serine/threonine-protein kinase 3 (TSSK3, Homo sapiens, UniProt Q96PN8)
Sequence (Q96PN8 1-268, as in one of the studies): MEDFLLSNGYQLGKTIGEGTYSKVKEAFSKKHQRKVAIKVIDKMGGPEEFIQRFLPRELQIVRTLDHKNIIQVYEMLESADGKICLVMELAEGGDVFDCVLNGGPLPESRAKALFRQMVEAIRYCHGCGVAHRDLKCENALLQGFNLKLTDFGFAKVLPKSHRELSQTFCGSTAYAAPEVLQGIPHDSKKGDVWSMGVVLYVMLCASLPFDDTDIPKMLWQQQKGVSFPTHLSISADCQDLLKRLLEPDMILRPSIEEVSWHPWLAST

SMILES	test	conditions	endpoint	value
CSc1cccnc1N1CCN(Cc2nc3ccccc3[nH]2)CC1	cell-free assay, competition with immobilised ligand	1 µM	remaining binding	98%
Cc1sc(C(=O)NC2COC2)cc1-n1cc(NC(=O)Nc2c(F)cccc2Cl)cn1	enzyme activity, inhibitor	10 µM	remaining activity	100%
CC1CCCN1c1nccc(-c2cnn3ncccc23)n1 (stereo not shown)	binding	1 µM	remaining binding	99%
Cc1ccc(C(=O)Nc2ccc(CN3CCN(C)CC3)c(C(F)(F)F)c2)cc1C#Cc1cnc2cccnn12	enzyme activity, inhibitor	23.5 nM	remaining activity	84%
COc1cc(Cl)c(C(=O)N[C@@H](CN[C@H]2CC[C@@H](N)CC2)Cc2ccc(C#N)cc2)cc1-c1ccc(CN[C@H](C)c2ccc(C)cc2)o1	enzyme activity, inhibitor	1 µM	remaining activity	97%
CC(C)(O)[C@H]1CC[C@H](Nc2ccc3ncc(-c4cccc(C(F)(F)F)c4)n3n2)CC1	enzyme activity, inhibitor	1 µM	remaining activity	110%
Nc1ncnc2occ(-c3ccc(NC(=O)Nc4cc(C(F)(F)F)ccc4F)cc3)c12	cell-free assay, inhibitor	20 µM	remaining signal	39%
O=C(Nc1cnn(-c2csc(C(=O)NC3COC3)c2)c1)Nc1ccccc1Cl	enzyme activity, inhibitor	5 µM	remaining activity	97.7%
CO[C@H]1CC[C@H](CNc2ccc(S(=O)(=O)NC(=O)c3ccc(N4CCN(CC5=C(c6ccc(Cl)cc6)CC(C)(C)CC5)CC4)cc3Oc3cnc4[nH]ccc4c3)cc2[N+](=O)[O-])CC1	cell-free assay, competition with immobilised ligand	1 µM	remaining binding	70%
CN1CC(Oc2cnc(C#N)cc2-c2ccn3nc(NC(=O)C4CC4)cc3c2)C1	enzyme activity, inhibitor	1 µM	inhibition	-3%
